WT yeast gro inh – growth inhibition of WT yeast, mitochondrial fusion screen; mitochondrial fusion phenotypic screen, WT strain; inhibition, % at 10 µM; hit rate 2.1% among 190,000; AID 1362; in the data active = inhibition above about 58%; tested in S. cerevisiae
14-3-3 Bad inh – disrupts binding of bovine 14-3-3 zeta to phospho-Bad peptide; TR-FRET 14-3-3zeta/Dy647-pBad peptide displacement, 1 h; inhibition, % at 21.7 µM; hit rate 0.71% among 220,000;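 active = inhibition above about 70%, limit read from the data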;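 note: 0% = full 14-3-3 plus peptide FRET controls and 100% = background without 14-3-3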
p47phox inh – inhibitors of human p47phox binding; p47phox/p22phox peptide binding, fluorescence polarization, 2 h; inhibition, % at 24.7 µM; hit rate 0.53% among 220,000;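 active = inhibition above about 30%, limit read from the data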;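 note: 0% = p47phox with labelled peptide and 100% = labelled peptide alone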
Target sequence (P14598 whole entry, looked up): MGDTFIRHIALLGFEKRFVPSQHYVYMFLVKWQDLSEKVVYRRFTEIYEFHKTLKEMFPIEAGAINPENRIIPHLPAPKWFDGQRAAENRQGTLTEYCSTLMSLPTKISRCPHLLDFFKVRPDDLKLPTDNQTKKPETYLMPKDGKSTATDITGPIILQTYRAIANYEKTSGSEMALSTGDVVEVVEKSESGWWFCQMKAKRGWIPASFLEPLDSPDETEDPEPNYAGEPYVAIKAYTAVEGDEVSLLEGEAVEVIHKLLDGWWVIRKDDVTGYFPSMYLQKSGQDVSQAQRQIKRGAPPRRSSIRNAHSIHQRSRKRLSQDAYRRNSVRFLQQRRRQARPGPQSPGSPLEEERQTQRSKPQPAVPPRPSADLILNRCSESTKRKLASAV
ROMK primary – modulates human ROMK potassium channel activity; P48048; Tet-inducible ROMK, thallium flux fluorescence; actives lie on both sides; B-score at 10 µM; hit rate 2% among 130,000;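 active = signal ratio slope over the read window, or its plate-corrected B-score, at least 3 SD from the plate mean, either direction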;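 note: B-score of the F/F0 ratio slope over 7 to 12 s after thallium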
Target sequence (P48048 whole entry, looked up): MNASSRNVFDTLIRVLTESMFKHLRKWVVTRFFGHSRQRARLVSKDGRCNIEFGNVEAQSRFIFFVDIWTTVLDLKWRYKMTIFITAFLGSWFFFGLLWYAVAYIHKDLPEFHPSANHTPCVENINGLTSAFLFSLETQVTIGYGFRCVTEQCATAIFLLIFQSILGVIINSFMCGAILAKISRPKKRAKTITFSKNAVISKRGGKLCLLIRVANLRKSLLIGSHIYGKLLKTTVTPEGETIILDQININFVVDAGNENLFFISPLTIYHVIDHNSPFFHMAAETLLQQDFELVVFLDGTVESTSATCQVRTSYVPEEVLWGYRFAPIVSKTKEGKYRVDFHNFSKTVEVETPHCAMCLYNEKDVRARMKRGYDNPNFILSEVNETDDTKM
KCC2 mod – KCC2 (human) Cl- transport modulation | Q9H2X9 | KCC2 cells, thallium flux FluoZin-2 fluorescence | B-score of Tl+ flux slope (higher = more flux/activation; lower = inhibition) at 10 µM | hit rate 2.2% among 190,000;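 active = thallium flux slope and its plate-corrected score both differing from the plate sample mean at a set confidence after two filtering rounds, in either direction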;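 note: slope of fluorescence scaled to starting intensity during 10 to 20 s after thallium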
RBBP9 inh – human RBBP9 hydrolase inhibition; O75884; recombinant RBBP9, FP-Rh probe fluorescence polarization; inhibition, % at 7.94 µM; hit rate 0.2% among 220,000; AID 1515;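 active = inhibition above the campaign mean of all tested compounds plus 3 SD, cut at about 14% in these data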;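 note: plate controls were DMSO wells with RBBP9 for no effect and wells lacking RBBP9 protein for full effect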
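Controls: DMSO-treated enzyme wells and wells lacking RBBP9 | Material: RBBP9 protein | Technique: Fluorescence polarization | Replication: Single well per compound, no replicates | Buffer or medium: Tris-NaCl-Pluronic buffer, pH 8.0 | Timing: 30 min compound preincubation, 45 min probe labeling, 25 °C | Read-out basis: Percent inhibition from mP, scaled between DMSO and no-protein wells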
KCC2 secondary – KCC2 (human) modulation, secondary assay; HEK293-KCC2, thallium flux, FluoZin2 fluorescence; stronger effect = higher value; normalised thallium flux (F/F0 slope) at 10 µM; shares compounds with KCC2 mod; AID 1713; hit rate 15% among 3,700;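 active = thallium flux slope above the same plate's solvent-only control mean plus 3 SD; inconclusive = the two replicate wells disagree; inactive = no significant difference from solvent-only control wells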
KCC2 bumet counter – thallium flux despite bumetanide block in KCC2 cells, secondary assay 3. hit rate 49% among 3,700. HEK293-KCC2 + bumetanide/ouabain, thallium flux FluoZin2; stronger effect = higher value. shares compounds with KCC2 mod. normalized thallium flux at 10 µM;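 active = thallium entry rate above the same plate's blocked-transporter control wells by more than 3 SD; inconclusive = the two repeat wells disagree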;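 note: raw slope of fluorescence over initial fluorescence between 10 and 20 s after thallium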
KCC2 sec2 – confirmation of human KCC2 transport modulators. HEK293-KCC2, thallium flux FluoZin2 fluorescence; actives lie on both sides; F/F0 rise rate, 10–20 s post-thallium. normalized thallium flux at 10 µM. hit rate 23% among 3,700. shares compounds with KCC2 mod;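 active = thallium flux slope more than 3 SD above or below the plate's solvent-only control mean, mostly below; inconclusive = the two repeat wells disagreed; inactive = no significant shift from solvent-only controls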;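 note: raw slope with 0.1% DMSO as baseline and bumetanide as block control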
HEK counter1 – counter-screen for KCC2 modulators: effect in parental HEK293 cells; thallium flux rate (normalised fluorescence) at 10 µM; hit rate 46% among 3,700; thallium flux FluoZin2, ouabain; baseline-ratio fluorescence slope, 10–20 s after thallium; AID 1716; shares compounds with KCC2 mod;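 active = thallium flux rate significantly above the same plate's solvent-only control wells, beyond their mean plus 3 SD; inconclusive = the two replicate wells gave conflicting results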
KCC2 retest ouab – modulates human KCC2 on retest with ouabain. shares compounds with KCC2 mod. HEK293-KCC2, thallium flux FluoZin2 fluorescence; bidirectional: low = inhibitor, high = activator. raw Tl+ flux slope (below DMSO = inhibition, above = activation) at 10 µM. hit rate 48% among 3,700;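 active = thallium flux slope beyond 3 SD from same-plate DMSO control mean in most replicates, usually higher, sometimes lower; inconclusive = repeat tests gave conflicting results; inactive = no significant difference from controls in most replicates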;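 note: slope of initial-normalized fluorescence between seconds 10 and 20 after thallium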
HEK293 Tl flux2 – counter-screen for KCC2 modulators: effect in parental HEK293 cells; shares compounds with KCC2 mod; thallium flux FluoZin-2 fluorescence slope; thallium flux slope at 10 µM; hit rate 33% among 3,700; AID 1718;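 active = thallium flux slope above the same plate's solvent-control mean plus 3 SD in both duplicate wells; inconclusive = duplicate wells that disagreed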;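 note: run without ouabain in cells lacking the KCC2 cotransporter; slope of fluorescence scaled to its starting value between 10 and 20 s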
Starred values were filed as active, the others as inactive; ? = inconclusive; · = no result shown; [ ] = dose if it differs, or a comment. Hits are enriched below; roughly 5.8% of the tested compounds scored in any of these assays.

SMILES	WT yeast gro inh	14-3-3 Bad inh	p47phox inh	ROMK primary	KCC2 mod	RBBP9 inh	KCC2 secondary	KCC2 bumet counter	KCC2 sec2	HEK counter1	KCC2 retest ouab	HEK293 Tl flux2
Fc1ccc(NC(=S)NNc2ncc(C(F)(F)F)cc2Cl)c(F)c1	27.9	-17.5	-3.3	·	52.6*	5.7	0.00599	0.0382*	?	0.0321*	0.0353*	0.0222*
c1ccc2c(CCNc3ncnc4nc[nH]c34)cccc2c1	-16.8	-8.2	-8.0	-1.59	-3.21*	-7.3	0.0085	0.0041	0.0348	0.00765	0.0167*	0.0106
CCOc1ccc(Nc2nc(Cc3nnc(SCC(=O)O)o3)cs2)cc1	-3.0	14.4	-16.0	·	·	-2.2	0.00497	0.00498	0.0271	0.00769	0.015*	0.0106
CC(C)CC(=O)NS(=O)(=O)c1ccc(NS(C)(=O)=O)cc1	-3.5	-2.9	-5.8	0.239	-0.00618	-6.5	·	·	·	·	·	·
Cc1cc(C)c2sc(NNC(=O)C3COc4ccccc4O3)nc2c1 (stereo unspecified)	1.9	-11.5	-11.5	-0.546	-0.589	-2.9	·	·	·	·	·	·
O=C(N/N=C/c1ccc(-c2cccc(C(F)(F)F)c2)o1)c1cccc(F)c1	66.0	6.0	-14.9	·	12*	-6.7	0.00857	0.016*	0.0331	0.0118*	?	0.0105
COc1ccc(C2CC(c3ccccc3)n3nc(NC(=O)c4cccs4)nc3N2)cc1 (stereo unspecified)	8.8	1.2	-18.9	·	-3.28*	-9.7	0.00734	0.00668	0.0316	0.00784	0.0183	0.0109
CCOC(=O)c1[nH]c2ccc(OCC)cc2c1CCCN1C(=O)c2ccccc2C1=O	-0.2	-1.7	-12.0	0.546	1.18	-2.1	·	·	·	·	·	·
CCN(Cc1ccncc1)C(=O)CCc1nnc(CCc2ccc(OC)cc2)o1	-3.1	-8.2	2.9	-0.0728	0.344	-7.5	·	·	·	·	·	·
N#CCCN1CCN(C(=O)c2c(N)no[n+]2[O-])CC1	8.5	-6.3	-12.0	0.00598	0.0667	-5.0	·	·	·	·	·	·
O=C(N/N=C/c1cccnc1)c1cccs1	·	-0.7	0.0	0.442	-3.67*	-2.6	0.00673	0.00491	0.0325	0.00748	0.019	0.0102
CC(=O)N(c1nc(CCl)cs1)c1cccc(C)c1C	0.0	-9.1	-6.8	-0.349	-1.66	-3.6	·	·	·	·	·	·
CCN(CC)c1ccc(NC(=O)COC(=O)COc2ccccc2[N+](=O)[O-])cc1	-12.0	-11.7	-0.2	0.162	-6.82*	-5.1	0.00961	0.00583	0.0352	0.00386	0.0195	0.0123
Cc1cc(C)c2cc(CN(Cc3ccco3)C(=S)NCC3CCCO3)c(=O)[nH]c2c1 (stereo unspecified)	6.7	-10.4	1.8	0.344	-2.72	-6.0	·	·	·	·	·	·
Cc1ccc(C)c(NC(=O)C2C(c3ccccc3)C2(Cl)Cl)c1 (stereo unspecified)	9.5	-0.7	1.1	0.589	1.14	0.2	·	·	·	·	·	·
O=C(Nc1ccc2oc(-c3ccncc3)nc2c1)c1ccc2c(c1)OCCO2	·	43.0	0.6	·	-0.26	-2.4	·	·	·	·	·	·
C=C(C)COc1ccc(-c2[nH]ncc2-c2ccccc2)c(O)c1	70.5*	-7.4	-13.6	·	-4.45*	-7.1	0.0105	?	0.0354	0.00732	0.0231	0.0104
CCn1c(CCNC(=O)c2cccs2)nnc1SCC(=O)Nc1nc(-c2ccccc2)cs1	-11.6	4.0	-26.6	·	-3.22*	-5.6	0.00852	0.00462	?	0.00665	0.0137*	0.0103
O=C(NC(=S)Nc1ccc2c(c1)OCO2)c1ccccc1	22.3	-13.3	-11.4	·	·	-2.1	·	·	·	·	·	·
Cc1ccc(Nc2nnc(SCC(=O)c3ccc(Br)s3)s2)c(C)c1	44.4	-18.4	-172.8	·	-3.86*	-7.4	0.0101	?	?	0.00697	0.0134*	0.0102
O=C(Oc1ccc(-c2nnco2)cc1)N(c1ccccc1)c1ccccc1	58.3*	7.8	4.4	·	·	-7.3	·	·	·	·	·	·
COc1cccc(N=C2SC(CC(=O)Nc3ccccc3)C(=O)N2Cc2ccccn2)c1 (stereo unspecified)	-6.5	2.4	-21.4	0.2	1.75	-3.3	·	·	·	·	·	·
COc1ccc2c(c1)C(=O)[C@@H](O)[C@H](c1ccc(OC)c(Br)c1)O2	24.9	-9.6	-4.9	0.598	5.96*	-9.9	0.00841	0.0137*	0.0314	0.0198*	?	0.0108
Cc1ccc(CNc2ccc3c(c2)ncn3C(C)(C)C)cc1	36.3	-17.5	-11.4	-0.681	-0.945	-2.4	·	·	·	·	·	·
O=C(C[n+]1ccc(/C=N/O)cc1)N(Cc1ccccc1)Cc1ccccc1	0.9	-11.9	-9.6	-1.9	1.13	-1.8	·	·	·	·	·	·
SMILES	WT yeast gro inh	14-3-3 Bad inh	p47phox inh	ROMK primary	KCC2 mod	RBBP9 inh	KCC2 secondary	KCC2 bumet counter	KCC2 sec2	HEK counter1	KCC2 retest ouab	HEK293 Tl flux2
S=c1nccc(-c2ccc(Cl)cc2)[nH]1	·	-3.8	-6.2	·	19.3*	-1.0	0.0101*	0.0193*	0.0414*	0.0241*	0.0318*	0.0274*
CN(C)c1ccc(C(=O)c2ccc(O)cc2O)cc1	10.4	-8.1	-23.1	2.37	-3.59*	3.3	0.00761	0.00586	0.0336	0.00747	?	0.0107
O=C(N/N=C/c1ccc(-c2cccc([N+](=O)[O-])c2)o1)c1ccccc1O	19.2	18.8	19.2	0.264	3.35*	-5.0	0.0106	0.0235*	0.0377	0.0123*	0.0317*	?
N#C/C(=C\c1ccc(-c2ccccc2[N+](=O)[O-])o1)C(=O)Nc1nc(-c2cccs2)cs1	3.2	3.9	-13.7	·	7.74*	7.7	0.0183	0.0268*	0.0316	0.0174*	0.0219*	0.0157*
O=c1c2ccccc2nc2n1-c1ccccc1CCC2	18.1	4.0	-10.2	·	·	8.5	·	·	·	·	·	·
CCc1c(C)sc(NC(=O)c2cc(C(C)C)on2)c1C#N	14.0	-9.5	-8.0	0.459	7.31*	-8.7	0.0115	0.0272*	0.0393	?	0.0307*	?
Cc1cccc(NC(=O)NCC(c2cccnc2)N2CCOCC2)c1 (stereo unspecified)	8.0	12.9	-3.9	-0.925	·	-4.1	0.0116	0.00681	0.0348	0.00812	0.0218	0.0108
COc1cc(C(=S)N2CCCC2)cc(OC)c1O	3.3	-4.2	-3.4	1.44	-3.59*	-9.0	0.00986	0.00592	0.0364	0.00718	0.0233	0.00985
Cc1ccc2nc(NC(=O)c3ccccn3)sc2c1	46.8	-12.1	-5.2	0.581	7.89*	-4.2	?	0.0409*	0.0319	0.0175*	0.0362*	0.0112*
O=C(NNc1nc2c(F)cc(F)cc2s1)C1COc2ccccc2O1 (stereo unspecified)	-6.3	-12.2	-1.2	-1.3	5.98*	-4.3	?	0.0357*	0.0373	?	0.0325*	?
O=C(OC1CCN(c2ncc(C(F)(F)F)cc2Cl)CC1)c1cccc(C(F)(F)F)c1	7.9	-6.8	0.1	·	0.0293	4.5	·	·	·	·	·	·
